Data published in PMC8814381 (EBioMedicine, 2022).

Experiments:
[1] = test system: TNBC MDA-MB-231 or ER-positive IOWA-1T tumours; experiment: Intraoperative imaging of orthotopic MFP xenografts, recurrence follow-up; type: in vivo, athymic mice; conditions: 0.5 mg/kg i.v.; for average volume of the recurrent tumours: four weeks after tumour resection
Outline: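 MDA-MB-231 or IOWA-1T cells were injected s.c. at the nipple base into the fourth abdominal fat pad of athymic mice. Once tumours formed, mice received PBS, free dye or test compound at 0.5 mg/kg i.v. After 24 h, tumours were resected with a 2 mm margin under NIR camera monitoring. PBS controls were resected by palpation and direct visualization only. Adverse events during removal and later recurrence at the resection site were recorded.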

[2] = test system: triple-negative PDX cells (stage IV) tumours; experiment: Image-guided tumour resection in a PDX tumour model, recurrence follow-up; type: in vivo, NSG mice; conditions: four weeks after image-guided surgery
Outline: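 Female NSG mice, 4–5 weeks old, carried triple-negative PDX (stage IV) tumours in the mammary fat pads. At 200–300 mm³ they were randomized into five groups: test probe, free dye, two control peptide–dye conjugates, or PBS. Agents were given i.v. (tail vein) at an equivalent of 0.5 mg/kg. After 24 h, tumours were excised with a ~2 mm margin under NIR camera guidance (not for PBS). Wounds were sutured, and recurrence was assessed 4 weeks later.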

[3] = test system: multiple subtypes of breast cancer; experiment: Overall recurrence in multiple breast cancer animal models; type: in vivo, mice
[4] = test system: MDA-MB-231 human breast cancer tumours; type: in vivo, athymic mice; conditions: 0.2–1.0 mg/kg i.v., imaged 6–72 h, PDE unit, normal tissue thigh
Outline: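 Female athymic mice, 4–5 weeks old, bore s.c. MDA-MB-231 tumours (1.0 × 10⁶ cells, right back). They received test compound or free dye i.v. (tail vein) at 0.2, 0.5 or 1 mg/kg. Prescans were taken before injection, and 800 nm NIR imaging followed at 6–72 h. The tumour-to-background ratio used ROIs over the whole tumour and over normal tissue (thigh muscle). Statistics: ANOVA.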

[5] = test system: PDX tumour margins; experiment: Histological analysis; type: in vivo, NSG mice; conditions: PDX model, H&E and Ki-67, sixteen mammary tissue samples from eight mice
Outline: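 Tumour-margin tissue (~2 mm³) taken at the 6 and 12 o'clock positions around resected PDX tumours in NSG mice. Samples were fixed 24 h in buffered 3.7% formalin, then moved to 70% ethanol. They were paraffin-embedded and cut into 4 μm sections for staining.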

[6] = cited from earlier work

| Molecule | adverse events related to administration during tumour removal [1] | average volume of the recurrent tumours [1] [mm^3] | average volume of the recurrent tumours [2] [mm^3] | average recurrent tumour volume, multiple subtypes of breast cancer ([3]; Figures 4,6 pooled) [mm^3] | tumour/normal tissue ratio of NIR signal [4] | positive margin rate [5] | specificity ([3]; from tumour recurrence rate 8%, N = 2/24) [%] | stability [6] | water solubility [6] |
| --- | --- | --- | --- | --- | --- | --- | --- | --- | --- |
| CC1(C)C(/C=C/C=C/C=C/C=C2\N(CCCCS(=O)(=O)O)c3ccc4ccccc4c3C2(C)C)=[N+](CCCCS(=O)(=O)[O-])c2ccc3ccccc3c21 [ICG, indocyanine green] | no apparent adverse events | 423 | 1952 | 1188 | ~1 |  |  |  |  |
| ICG-p28: NIR fluorescence imaging probe composed of tumour-targeting peptide p28 and the NIR dye indocyanine green (ICG) | no apparent adverse events | 197 | 403 |  |  | malignant cell free margin | 92 |  |  |
| p28: Pseudomonas aeruginosa azurin-derived cell-penetrating peptide, tested in two phase I clinical trials |  |  |  |  |  |  |  | stable | highly water soluble |
